From ChEMBL document CHEMBL3091313, “Amino acids derived benzoxazepines: design, synthesis and antitumor activity” (Bioorg Med Chem Lett, 2013)
Active and inactive are the calls of the source. No cut-off for these calls is given here.

Tests used:
MDA-MB-231 [1] = assay: Cell cycle arrest in human MDA-MB-231 cells assessed as apoptosis at 3 uM after 24 hrs using propidium iodide staining by flow cytometry (reference value: 0.10 %); assay type: functional
MCF7 [2] = assay: Cell cycle arrest in human MCF7 cells assessed as decrease in cyclin D1 protein level at 5 uM after 12 to 24 hrs by immunoblotting method; assay type: functional, cell-based
HEK293 = assay: Cytotoxicity against HEK293 cells after 24 hrs by MTT assay; assay type: cell-based; conditions: Homo sapiens, HEK293, 72 h; in the assay text read “after 72 hrs” for “after 24 hrs”
MCF7 [3] = assay: Cell cycle arrest in human MCF7 cells assessed as accumulation at S phase at 1 uM after 24 hrs using propidium iodide staining by flow cytometry (reference value: 24.81 %); assay type: functional
MDA-MB-231 [4] = assay: Antiproliferative activity against human MDA-MB-231 cells after 72 hrs by MTT assay; assay type: functional, cell-based; conditions: MDA-MB-231, 72 h
Summary of the method: (§1)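 MCF-7 (ER+ve) and MDA-MB-231 (ER-ve) breast cancer cells were exposed to compound or vehicle. Viability was read by MTT and expressed as % cell death versus vehicle, with 4-hydroxytamoxifen as positive control. IC50 came from three independent experiments, each in triplicate.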

MCF7 [5] = assay: Induction of apoptosis in human MCF7 cells assessed as PARP cleavage after 6 to 24 hrs by densitometry; assay type: functional, cell-based
Summary of the method: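 Lysates from treated MCF-7 cells were immunoblotted for PARP, and cleaved PARP was quantified by densitometry. Data are mean ± SEM of three independent experiments.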

MCF7 [6] = assay: Antitumor activity against human MCF7 cells xenografted in athymic nude mouse assessed as reduction in tumor volume at 16 mg/kg/day, po for 21 days measured after 21 days relative to control; assay type: functional; parameters: scale not given: the % may be the effect or the level left
MDA-MB-231 [7] = assay: Cell cycle arrest in human MDA-MB-231 cells assessed as apoptosis at 1 uM after 24 hrs using propidium iodide staining by flow cytometry (reference value: 0.10 %); assay type: functional
[8] = Cytotoxicity against rat primary calvarial osteoblasts after 24 hrs by MTT assay; assay type: cell-based; conditions: calvarial osteoblast
Summary of the method: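 Vero, HEK-293 and primary rat calvarial osteoblasts were given vehicle or a range of concentrations for 24 h. Cell death was expressed as % relative to vehicle.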

MDA-MB-231 [9] = assay: Cell cycle arrest in human MDA-MB-231 cells assessed as accumulation at G1 phase at 3 uM after 24 hrs using propidium iodide staining by flow cytometry (reference value: 52.67 %); assay type: functional
MCF7 [10] = assay: Cell cycle arrest in human MCF7 cells assessed as accumulation at G1 phase at 5 uM after 24 hrs using propidium iodide staining by flow cytometry (reference value: 67.73 %); assay type: functional
MCF7 [11] = assay: Induction of apoptosis in human MCF7 cells assessed as late apoptotic cells at 1 uM after 24 hrs using annexin V/PI staining by flow cytometry (reference value: 6.46 %); assay type: functional
Summary of the method: (§2)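 MCF-7 cells were exposed to vehicle or the indicated compound concentrations for 24 h. Phosphatidylserine exposure was then measured by flow cytometry after staining with FITC-labelled Annexin V and propidium iodide. Apoptotic cell fractions were read from dot plots relative to vehicle.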

MCF7 [12] = assay: Cell cycle arrest in human MCF7 cells assessed as accumulation at G2 phase at 3 uM after 24 hrs using propidium iodide staining by flow cytometry (reference value: 7.46 %); assay type: functional
MCF7 [13] = assay: Cell cycle arrest in human MCF7 cells assessed as accumulation at G1 phase at 1 uM after 24 hrs using propidium iodide staining by flow cytometry (reference value: 67.73 %); assay type: functional
MCF7 [14] = assay: Cell cycle arrest in human MCF7 cells assessed as accumulation at G2 phase at 1 uM after 24 hrs using propidium iodide staining by flow cytometry (reference value: 7.46 %); assay type: functional
MCF7 [15] = assay: Induction of apoptosis in human MCF7 cells assessed as late apoptotic cells at 3 uM after 24 hrs using annexin V/PI staining by flow cytometry (reference value: 6.46 %); assay type: functional; summary of the method: as §2
MCF7 [16] = assay: Induction of apoptosis in human MCF7 cells assessed as caspase-8 cleavage at 5 uM after 6 hrs by immunoblotting method; assay type: functional, cell-based
MDA-MB-231 [17] = assay: Cell cycle arrest in human MDA-MB-231 cells assessed as accumulation at G1 phase at 1 uM after 24 hrs using propidium iodide staining by flow cytometry (reference value: 52.67 %); assay type: functional
MCF7 [18] = assay: Cell cycle arrest in human MCF7 cells assessed as apoptosis at 5 uM after 24 hrs using propidium iodide staining by flow cytometry (reference value: 0.06 %); assay type: functional
MCF7 [19] = assay: Induction of apoptosis in human MCF7 cells assessed as DNA fragmentation after 24 hrs by ELISA; assay type: functional, cell-based
Summary of the method: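 MCF-7 cells were treated with compound, with 4-OHT alongside. DNA fragmentation was quantified after 24 h and expressed relative to a positive control set at 100%. Data are mean ± SEM of three independent experiments.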

MDA-MB-231 [20] = assay: Cell cycle arrest in human MDA-MB-231 cells assessed as apoptosis at 5 uM after 24 hrs using propidium iodide staining by flow cytometry (reference value: 0.10 %); assay type: functional
MCF7 [21] = assay: Cell cycle arrest in human MCF7 cells assessed as accumulation at S phase at 5 uM after 24 hrs using propidium iodide staining by flow cytometry (reference value: 24.81 %); assay type: functional
MDA-MB-231 [22] = assay: Cell cycle arrest in human MDA-MB-231 cells assessed as accumulation at S phase at 1 uM after 24 hrs using propidium iodide staining by flow cytometry (reference value: 28.59 %); assay type: functional
MDA-MB-231 [23] = assay: Antiproliferative activity against human MDA-MB-231 cells after 24 hrs by MTT assay; assay type: functional, cell-based; conditions: MDA-MB-231, 24 h; summary of the method: as §1
MCF7 [24] = assay: Induction of apoptosis in human MCF7 cells assessed as caspase-3 cleavage at 5 uM after 3 hrs by immunoblotting method; assay type: functional, cell-based
MDA-MB-231 [25] = assay: Cell cycle arrest in human MDA-MB-231 cells assessed as accumulation at S phase at 3 uM after 24 hrs using propidium iodide staining by flow cytometry (reference value: 28.59 %); assay type: functional

Cc1ccc(S(=O)(=O)N2Cc3ccccc3OC[C@@H]2Cc2ccc(OCCN3CCCCCC3)cc2)cc1.Cl
Activity (MDA-MB-231 [1]): 3.61% | Activity (MCF7 [2]): Active | IC50 (HEK293): 30 µM | Activity (MCF7 [3]): 18.93% | IC50 (MDA-MB-231 [4]): 4.6 µM | Activity (MCF7 [5]): Dose-dependent effect | Activity (MCF7 [6]): 50% | Activity (MDA-MB-231 [7]): 0.6% | Activity [8]: Non-toxic | Activity (MDA-MB-231 [9]): 73.31% | Activity (MCF7 [10]): 86.22% | Activity (MCF7 [11]): 20.15% | Activity (MCF7 [12]): 6.86% | Activity (MCF7 [13]): 74.1% | Activity (MCF7 [14]): 6.97% | Activity (MCF7 [15]): 25.59% | Activity (MCF7 [16]): Active | Activity (MDA-MB-231 [17]): 67.73% | Activity (MCF7 [18]): 2.86% | Activity (MCF7 [19]): Dose-dependent effect | Activity (MDA-MB-231 [20]): 1.47% | Activity (MCF7 [21]): 7.34% | Activity (MDA-MB-231 [22]): 24.81% | IC50 (MDA-MB-231 [23]): 7.2 µM | Activity (MCF7 [24]): Active | Activity (MDA-MB-231 [25]): 18.64%
